Experimental data taken from ChEMBL document CHEMBL1275521, “Fluoroquinolone enhances the mutation frequency for meropenem-selected carbapenem resistance in Pseudomonas aeruginosa, but use of the high-potency drug doripenem inhibits mutant formation” (2008).
Values after ≈ are worked out from the molar mass of the structure shown.

What was measured:
Pseudomonas aeruginosa [1] = experiment: Antimicrobial activity against Pseudomonas aeruginosa GP62KT41 harboring oprD gene after 18 hrs by agar dilution method; format: functional
Method in brief: (§1)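 Carbapenem-resistant mutants were isolated on carbapenem-containing AB3 agar after 10^6-fold dilution and broth culture, with or without ciprofloxacin or ofloxacin. Randomly picked colonies were checked for MIC by agar dilution following CLSI guidelines, with 18 h incubation at 37°C. PAO1KTL and PAO1KTS came from meropenem selection without fluoroquinolone.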

Pseudomonas aeruginosa [2] = experiment: Antimicrobial activity against Pseudomonas aeruginosa GP37KT31 harboring oprD gene after 18 hrs by agar dilution method; format: functional; method in brief: as §1
Pseudomonas aeruginosa [3] = experiment: Antimicrobial activity against wild-type Pseudomonas aeruginosa GP62 after 18 hrs by agar dilution method; format: functional
Method in brief: (§2)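 MICs by agar dilution following CLSI guidelines; plates incubated 18 h at 37°C.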

Pseudomonas aeruginosa [4] = experiment: Antimicrobial activity against Pseudomonas aeruginosa GP4KT11 harboring oprD gene after 18 hrs by agar dilution method; details: GP4KT11, 18 h
Pseudomonas aeruginosa [5] = experiment: Antimicrobial activity against Pseudomonas aeruginosa PAO1 KTS harboring mexAB-oprM gene after 18 hrs by agar dilution method; format: functional; method in brief: as §1
Pseudomonas aeruginosa [6] = experiment: Antimicrobial activity against Pseudomonas aeruginosa PAO1 KTL1 harboring oprD, mexAB-oprM gene after 18 hrs by agar dilution method; format: functional
Pseudomonas aeruginosa [7] = experiment: Antimicrobial activity against Pseudomonas aeruginosa PAO1 after 18 hrs by agar dilution method; format: functional; method in brief: as §2
Pseudomonas aeruginosa [8] = experiment: Antimicrobial activity against Pseudomonas aeruginosa GP20KT21 harboring oprD gene after 18 hrs by agar dilution method; format: functional; method in brief: as §1
Pseudomonas aeruginosa [9] = experiment: Antimicrobial activity against Pseudomonas aeruginosa PAO1 KTL harboring oprD gene after 18 hrs by agar dilution method; format: functional; method in brief: as §1
Pseudomonas aeruginosa [10] = experiment: Antimicrobial activity against wild-type Pseudomonas aeruginosa GP20 after 18 hrs by agar dilution method; format: functional; method in brief: as §2
Pseudomonas aeruginosa [11] = experiment: Antimicrobial activity against wild-type Pseudomonas aeruginosa GP61 after 18 hrs by agar dilution method; format: functional; method in brief: as §2
Pseudomonas aeruginosa [12] = experiment: Antimicrobial activity against wild-type Pseudomonas aeruginosa GP4 after 18 hrs by agar dilution method; format: functional; method in brief: as §2
Pseudomonas aeruginosa [13] = experiment: Antimicrobial activity against Pseudomonas aeruginosa GP4KT111 harboring oprD,mexAB-oprM gene after 18 hrs by agar dilution method; format: functional
Pseudomonas aeruginosa [14] = experiment: Antimicrobial activity against Pseudomonas aeruginosa PAO1 SO20 harboring mexAB-oprM gene after 18 hrs by agar dilution method; format: functional
Pseudomonas aeruginosa [15] = experiment: Antimicrobial activity against wild-type Pseudomonas aeruginosa GP37 after 18 hrs by agar dilution method; format: functional; method in brief: as §2
Pseudomonas aeruginosa [16] = experiment: Antimicrobial activity against Pseudomonas aeruginosa PAO1 IPM46 harboring oprD gene after 18 hrs by agar dilution method; format: functional
Pseudomonas aeruginosa [17] = experiment: Antimicrobial activity against Pseudomonas aeruginosa GP61KT51 harboring oprD,mexAB-oprM gene after 18 hrs by agar dilution method; format: functional
Pseudomonas aeruginosa [18] = experiment: Antimicrobial activity against Pseudomonas aeruginosa GP4KT111 harboring oprD gene after 18 hrs by agar dilution method; format: functional; details: GP4KT11

How did the MIC (Pseudomonas aeruginosa [1]; GP62KT41, 18 h) turn out when `C[C@@H](O)[C@H]1C(=O)N2C(C(=O)O)=C(S[C@@H]3CN[C@H](C(=O)N(C)C)C3)[C@H](C)[C@H]12` [MEROPENEM] was run?
The MIC was 3.1 µg/mL (≈ 8.08 µM).

What about the MIC (Pseudomonas aeruginosa [2]; GP37KT31, 18 h) of the same compound?
Its MIC is 3.1 µg/mL (≈ 8.08 µM).

And the MIC (Pseudomonas aeruginosa [3]; GP62, 18 h)?
Its MIC is 0.2 µg/mL (≈ 0.522 µM).

What about the MIC (Pseudomonas aeruginosa [4]) of the same compound?
The MIC was 3.1 µg/mL (≈ 8.08 µM).

And the MIC (Pseudomonas aeruginosa [5])?
The MIC was 1.6 µg/mL (≈ 4.17 µM).

What about the MIC (Pseudomonas aeruginosa [6]; PAO1 KTL1, 18 h) of the same compound?
Its MIC is 6.3 µg/mL (≈ 16.4 µM).

And the MIC (Pseudomonas aeruginosa [7]; PAO1, 18 h)?
The MIC was 0.2 µg/mL (≈ 0.522 µM).

What about the MIC (Pseudomonas aeruginosa [8]; GP20KT21, 18 h) of the same compound?
The MIC was 3.1 µg/mL (≈ 8.08 µM).

What about the MIC (Pseudomonas aeruginosa [9]) of the same compound?
The MIC was 1.6 µg/mL (≈ 4.17 µM).

What about the MIC (Pseudomonas aeruginosa [10]; GP20, 18 h) of the same compound?
The MIC was 0.2 µg/mL (≈ 0.522 µM).

What about the MIC (Pseudomonas aeruginosa [11]; GP61, 18 h) of the same compound?
The MIC was 1.6 µg/mL (≈ 4.17 µM).

What about the MIC (Pseudomonas aeruginosa [12]; GP4, 18 h) of the same compound?
Its MIC is 0.2 µg/mL (≈ 0.522 µM).

And the MIC (Pseudomonas aeruginosa [13]; GP4KT111, 18 h)?
Its MIC is 12.5 µg/mL (≈ 32.6 µM).

And the MIC (Pseudomonas aeruginosa [14]; PAO1 SO20, 18 h)?
Its MIC is 1.6 µg/mL (≈ 4.17 µM).

And the MIC (Pseudomonas aeruginosa [15]; GP37, 18 h)?
Its MIC is 0.2 µg/mL (≈ 0.522 µM).

What about the MIC (Pseudomonas aeruginosa [16]; PAO1 IPM46, 18 h) of the same compound?
The MIC was 1.6 µg/mL (≈ 4.17 µM).

And the MIC (Pseudomonas aeruginosa [17]; GP61KT51, 18 h)?
Its MIC is 6.3 µg/mL (≈ 16.4 µM).

Which MIC (Pseudomonas aeruginosa [1]; GP62KT41, 18 h) does the source give for `CC1COc2c(N3CCN(C)CC3)c(F)cc3c(=O)c(C(=O)O)cn1c23` (stereo not drawn) [OFLOXACIN] here?
Its MIC is 1.6 µg/mL (≈ 4.43 µM).

What about the MIC (Pseudomonas aeruginosa [2]; GP37KT31, 18 h) of the same compound?
Its MIC is 1.6 µg/mL (≈ 4.43 µM).

And the MIC (Pseudomonas aeruginosa [3]; GP62, 18 h)?
Its MIC is 1.6 µg/mL (≈ 4.43 µM).

What about the MIC (Pseudomonas aeruginosa [4]) of the same compound?
Its MIC is 1.6 µg/mL (≈ 4.43 µM).

What about the MIC (Pseudomonas aeruginosa [5]) of the same compound?
Its MIC is 3.1 µg/mL (≈ 8.58 µM).

What about the MIC (Pseudomonas aeruginosa [6]; PAO1 KTL1, 18 h) of the same compound?
Its MIC is 3.1 µg/mL (≈ 8.58 µM).

And the MIC (Pseudomonas aeruginosa [7]; PAO1, 18 h)?
Its MIC is 0.8 µg/mL (≈ 2.21 µM).

What about the MIC (Pseudomonas aeruginosa [8]; GP20KT21, 18 h) of the same compound?
The MIC was 1.6 µg/mL (≈ 4.43 µM).

What about the MIC (Pseudomonas aeruginosa [9]) of the same compound?
Its MIC is 0.8 µg/mL (≈ 2.21 µM).

What about the MIC (Pseudomonas aeruginosa [10]; GP20, 18 h) of the same compound?
Its MIC is 1.6 µg/mL (≈ 4.43 µM).

And the MIC (Pseudomonas aeruginosa [11]; GP61, 18 h)?
The MIC was 1.6 µg/mL (≈ 4.43 µM).

What about the MIC (Pseudomonas aeruginosa [12]; GP4, 18 h) of the same compound?
The MIC was 1.6 µg/mL (≈ 4.43 µM).

And the MIC (Pseudomonas aeruginosa [13]; GP4KT111, 18 h)?
Its MIC is 6.3 µg/mL (≈ 17.4 µM).

What about the MIC (Pseudomonas aeruginosa [14]; PAO1 SO20, 18 h) of the same compound?
Its MIC is 3.1 µg/mL (≈ 8.58 µM).

What about the MIC (Pseudomonas aeruginosa [15]; GP37, 18 h) of the same compound?
Its MIC is 1.6 µg/mL (≈ 4.43 µM).

And the MIC (Pseudomonas aeruginosa [16]; PAO1 IPM46, 18 h)?
Its MIC is 0.8 µg/mL (≈ 2.21 µM).

What about the MIC (Pseudomonas aeruginosa [17]; GP61KT51, 18 h) of the same compound?
Its MIC is 6.3 µg/mL (≈ 17.4 µM).

How did the MIC (Pseudomonas aeruginosa [1]; GP62KT41, 18 h) turn out when `CCN1CCN(C(=O)N[C@@H](C(=O)N[C@@H]2C(=O)N3[C@@H]2SC(C)(C)[C@@H]3C(=O)O)c2ccccc2)C(=O)C1=O` [PIPERACILLIN] was run?
Its MIC is 100 µg/mL (≈ 193 µM).

What about the MIC (Pseudomonas aeruginosa [2]; GP37KT31, 18 h) of the same compound?
The MIC was 100 µg/mL (≈ 193 µM).

And the MIC (Pseudomonas aeruginosa [3]; GP62, 18 h)?
The MIC was 100 µg/mL (≈ 193 µM).

What about the MIC (Pseudomonas aeruginosa [4]) of the same compound?
The MIC was 100 µg/mL (≈ 193 µM).

What about the MIC (Pseudomonas aeruginosa [5]) of the same compound?
Its MIC is 12.5 µg/mL (≈ 24.2 µM).

What about the MIC (Pseudomonas aeruginosa [6]; PAO1 KTL1, 18 h) of the same compound?
The MIC was 12.5 µg/mL (≈ 24.2 µM).

And the MIC (Pseudomonas aeruginosa [7]; PAO1, 18 h)?
The MIC was 3.1 µg/mL (≈ 5.99 µM).

What about the MIC (Pseudomonas aeruginosa [8]; GP20KT21, 18 h) of the same compound?
The MIC was 100 µg/mL (≈ 193 µM).

And the MIC (Pseudomonas aeruginosa [9])?
Its MIC is 3.1 µg/mL (≈ 5.99 µM).

And the MIC (Pseudomonas aeruginosa [10]; GP20, 18 h)?
Its MIC is 100 µg/mL (≈ 193 µM).

And the MIC (Pseudomonas aeruginosa [11]; GP61, 18 h)?
The MIC was 3.1 µg/mL (≈ 5.99 µM).

What about the MIC (Pseudomonas aeruginosa [12]; GP4, 18 h) of the same compound?
Its MIC is 100 µg/mL (≈ 193 µM).

What about the MIC (Pseudomonas aeruginosa [13]; GP4KT111, 18 h) of the same compound?
The MIC was 200 µg/mL (≈ 386 µM).

And the MIC (Pseudomonas aeruginosa [14]; PAO1 SO20, 18 h)?
The MIC was 12.5 µg/mL (≈ 24.2 µM).

What about the MIC (Pseudomonas aeruginosa [15]; GP37, 18 h) of the same compound?
Its MIC is 100 µg/mL (≈ 193 µM).

What about the MIC (Pseudomonas aeruginosa [16]; PAO1 IPM46, 18 h) of the same compound?
The MIC was 3.1 µg/mL (≈ 5.99 µM).

And the MIC (Pseudomonas aeruginosa [17]; GP61KT51, 18 h)?
Its MIC is 12.5 µg/mL (≈ 24.2 µM).

What does the source list for GENTAMICIN?
MIC (Pseudomonas aeruginosa [1]): 1.6 µg/mL; MIC (Pseudomonas aeruginosa [2]): 100 µg/mL; MIC (Pseudomonas aeruginosa [3]): 1.6 µg/mL; MIC (Pseudomonas aeruginosa [5]): 1.6 µg/mL; MIC (Pseudomonas aeruginosa [6]): 1.6 µg/mL; MIC (Pseudomonas aeruginosa [18]): 100 µg/mL; MIC (Pseudomonas aeruginosa [7]): 1.6 µg/mL; MIC (Pseudomonas aeruginosa [8]): 3.1 µg/mL; MIC (Pseudomonas aeruginosa [9]): 1.6 µg/mL; MIC (Pseudomonas aeruginosa [10]): 3.1 µg/mL; MIC (Pseudomonas aeruginosa [11]): 1.6 µg/mL; MIC (Pseudomonas aeruginosa [12]): 100 µg/mL; MIC (Pseudomonas aeruginosa [13]): 100 µg/mL; MIC (Pseudomonas aeruginosa [14]): 1.6 µg/mL; MIC (Pseudomonas aeruginosa [15]): 100 µg/mL; MIC (Pseudomonas aeruginosa [16]): 1.6 µg/mL; MIC (Pseudomonas aeruginosa [17]): 1.6 µg/mL
